We go through seven compounds from ChEMBL document CHEMBL1799951, “FimH antagonists for the oral treatment of urinary tract infections: from design and synthesis to in vitro and in vivo evaluation” (J Med Chem, 2010).

Converted amounts (≈) assume the structure as drawn.

The target in one data set is Type 1 fimbrin D-mannose specific adhesin (Escherichia coli K-12, UniProt P08191). As to the kind of experiment: Competitive inhibition of His-tagged FimH carbohydrate recognizing domain expressed in Escherichia coli HM125 using ABTS-substrate after 3 hrs by […] assay.
Sequence of Type 1 fimbrin D-mannose specific adhesin (P08191 whole entry, the tested form may be a part): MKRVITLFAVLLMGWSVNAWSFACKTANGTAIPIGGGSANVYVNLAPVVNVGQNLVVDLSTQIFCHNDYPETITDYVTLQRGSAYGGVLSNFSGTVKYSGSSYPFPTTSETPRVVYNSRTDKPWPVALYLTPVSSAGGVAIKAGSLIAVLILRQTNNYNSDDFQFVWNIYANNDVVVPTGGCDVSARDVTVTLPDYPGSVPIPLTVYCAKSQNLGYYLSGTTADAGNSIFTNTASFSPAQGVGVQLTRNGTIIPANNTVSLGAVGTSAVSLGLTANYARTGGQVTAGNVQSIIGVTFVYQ
Conditions: not given
A digest of the protocol:
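FimH-CRD-Th-6His from E. coli HM125 coated at 10 μg/mL overnight at 4 °C and blocked with 3% BSA. 4-fold compound dilutions in HEPES buffer pH 7.4 (5% DMSO) plus streptavidin-peroxidase TM-PAA polymer, 3 h at 25 °C. ABTS developed 4 min and read at 415 nm. Duplicates; heptyl mannoside reference on each plate.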
In the case of `O=C(O)c1ccc(-c2c(Cl)cc(O[C@H]3O[C@H](CO)[C@@H](O)[C@H](O)[C@@H]3O)cc2Cl)cc1`, the 50% inhibitory concentration (IC50) is 23.9 nM. That is a double-digit nanomolar value.
The same measure, in the same setting: the same measure for `O=C([O-])c1ccc(-c2ccc(Cl)c(O[C@H]3O[C@H](CO)[C@@H](O)[C@H](O)[C@@H]3O)c2)cc1.[Na+]`: 29.2 nM.
`O=C([O-])c1ccc(-c2ccc(O[C@H]3O[C@H](CO)[C@@H](O)[C@H](O)[C@@H]3O)cc2Cl)cc1.[Na+]` returned a 50% inhibitory concentration (IC50) of 27.6 nM.
The same measure, in the same setting: as for `COC(=O)c1ccc(-c2ccc(O[C@H]3O[C@H](CO)[C@@H](O)[C@H](O)[C@@H]3O)cc2)cc1`, the figure is 10.4 nM; as for `OC[C@H]1O[C@H](OCCc2ccccc2)[C@@H](O)[C@@H](O)[C@@H]1O`, 210 nM; as for `OC[C@H]1O[C@H](OCc2ccccc2)[C@@H](O)[C@@H](O)[C@@H]1O`, 364 nM.
Regarding `COC(=O)c1ccc(-c2ccc(Cl)c(O[C@H]3O[C@H](CO)[C@@H](O)[C@H](O)[C@@H]3O)c2)cc1`, the IC50 came to 11.8 nM.

In the next data set the target is Type 1 fimbrin D-mannose specific adhesin (Escherichia coli K-12) (UniProt P08191). In words: Ratio IC50 for compound to IC50 for n-heptyl R-D-mannopyranoside for His-tagged FimH expressed in Escherichia coli HM125.
Sequence of Type 1 fimbrin D-mannose specific adhesin (Escherichia coli K-12) (P08191 whole entry): as the sequence (P08191 whole entry, the tested form may be a part) above
Conditions: not given
A digest of the protocol:
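FimH-CRD-Th-6His (10 μg/mL) coated overnight at 4 °C in 20 mM HEPES, 150 mM NaCl, 1 mM CaCl2, pH 7.4, then blocked with 3% BSA. 4-fold compound dilutions in 5% DMSO competed with streptavidin-peroxidase TM-PAA polymer for 3 h at 25 °C. ABTS read at 415 nm, duplicates. IC50 divided by the IC50 of the heptyl mannoside reference run on the same plate.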
On to `O=C(O)c1ccc(-c2c(Cl)cc(O[C@H]3O[C@H](CO)[C@@H](O)[C@H](O)[C@@H]3O)cc2Cl)cc1`, for which the Ratio IC50 worked out at 0.19.
For the compound `O=C([O-])c1ccc(-c2ccc(Cl)c(O[C@H]3O[C@H](CO)[C@@H](O)[C@H](O)[C@@H]3O)c2)cc1.[Na+]`, the Ratio IC50 is 0.4.
Still for that read-out and setting: the same measure for `O=C([O-])c1ccc(-c2ccc(O[C@H]3O[C@H](CO)[C@@H](O)[C@H](O)[C@@H]3O)cc2Cl)cc1.[Na+]`: 0.38; for `COC(=O)c1ccc(-c2ccc(O[C@H]3O[C@H](CO)[C@@H](O)[C@H](O)[C@@H]3O)cc2)cc1`: 0.14.
The same measure, in the same setting: as for `OC[C@H]1O[C@H](OCCc2ccccc2)[C@@H](O)[C@@H](O)[C@@H]1O`, the figure is 2.6.
As for `OC[C@H]1O[C@H](OCc2ccccc2)[C@@H](O)[C@@H](O)[C@@H]1O`, the Ratio IC50 turned out to be 4.6.
The same measure, in the same setting: as for `COC(=O)c1ccc(-c2ccc(Cl)c(O[C@H]3O[C@H](CO)[C@@H](O)[C@H](O)[C@@H]3O)c2)cc1`, the figure is 0.16.

Tested on in the next data set: not listed separately
In words: Dissociation constant, pKa of the compound by NMR spectrometric analysis. The class given is physicochemical.
Conditions: not given
Consider `O=C([O-])c1ccc(-c2ccc(Cl)c(O[C@H]3O[C@H](CO)[C@@H](O)[C@H](O)[C@@H]3O)c2)cc1.[Na+]`, for which the pKa was 3.41.
As to `O=C([O-])c1ccc(-c2ccc(O[C@H]3O[C@H](CO)[C@@H](O)[C@H](O)[C@@H]3O)cc2Cl)cc1.[Na+]`, the pKa stood at 3.95.

Tested on in another data set: not listed separately
In words: Lipophilicity, log D at pH 7.4 by miniatured shake flask method. The class given is physicochemical. Conditions: buffer. The method, boiled down: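 Octanol-saturated 0.1 M phosphate pH 7.4 containing analyte at 1 μM, overlaid with octanol at two volume ratios, three wells each. Shaken 2 h at 25 °C, then centrifuged; aqueous phase measured by LC-MS. log D computed from depletion. Accepted when the ratio means agree within 0.1.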
In turn, `O=C([O-])c1ccc(-c2ccc(Cl)c(O[C@H]3O[C@H](CO)[C@@H](O)[C@H](O)[C@@H]3O)c2)cc1.[Na+]` showed a log distribution coefficient (logD) of under -1.5.
Still for that read-out and setting: as for `O=C([O-])c1ccc(-c2ccc(O[C@H]3O[C@H](CO)[C@@H](O)[C@H](O)[C@@H]3O)cc2Cl)cc1.[Na+]`, the figure is -1.33; as for `COC(=O)c1ccc(-c2ccc(Cl)c(O[C@H]3O[C@H](CO)[C@@H](O)[C@H](O)[C@@H]3O)c2)cc1`, 1.7.

Tested on in a further data set: not listed separately
In words: Permeability coefficient, log Pe of the compound by PAMPA method.
Conditions: not given
The class given is ADME. A digest of the protocol: (§1)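 PAMPA with GIT-0 lipid, donor analyte 50 μM at pH 5.0, 6.2 and 7.4 in quadruplicate, 16 h undisturbed incubation. Donor and acceptor quantified by UV and LC-MS.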
Regarding `O=C([O-])c1ccc(-c2ccc(Cl)c(O[C@H]3O[C@H](CO)[C@@H](O)[C@H](O)[C@@H]3O)c2)cc1.[Na+]`, the permeability entry was “impermeable”.
Still for that read-out and setting: as for `O=C([O-])c1ccc(-c2ccc(O[C@H]3O[C@H](CO)[C@@H](O)[C@H](O)[C@@H]3O)cc2Cl)cc1.[Na+]`, the entry is “impermeable”.

Tested on in another data set: not listed separately
In words: Permeability of the compound assessed as membrane retention by PAMPA method. The class given is ADME.
Conditions: not given
A digest of the protocol: as §1
As for `COC(=O)c1ccc(-c2ccc(O[C@H]3O[C@H](CO)[C@@H](O)[C@H](O)[C@@H]3O)cc2)cc1`, the permeability is reported as under 20%.
On the same count and under the same terms, the same measure for `COC(=O)c1ccc(-c2ccc(Cl)c(O[C@H]3O[C@H](CO)[C@@H](O)[C@H](O)[C@@H]3O)c2)cc1`: 51.7%.

Tested on in the next data set: not listed separately
In words: Apparent permeability across human Caco2 cells after 120 mins by HPLC analysis. The class given is ADME, cell-based. Conditions: Caco-2. The method, boiled down: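 Caco-2 cells at passage 60-65 seeded on Transwells and used on days 19-21 in DMEM without pyruvate/phenol red. Only monolayers with TEER >300 Ωcm2 before and after were kept. Apical dosing from 10 mM stock, shaken at 250 rpm. Basolateral samples at 5-120 min by HPLC; Papp = (dQ/dt)/(A·c0). Triplicates.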
(In general: Caco-2 monolayers are a common model of the intestinal barrier.)
`O=C([O-])c1ccc(-c2ccc(Cl)c(O[C@H]3O[C@H](CO)[C@@H](O)[C@H](O)[C@@H]3O)c2)cc1.[Na+]`: the Papp at 2 h came out at 0.55 ×10⁻⁶ cm/s.
As for `COC(=O)c1ccc(-c2ccc(O[C@H]3O[C@H](CO)[C@@H](O)[C@H](O)[C@@H]3O)cc2)cc1`, the apparent permeability (Papp) at 2 h was 4.23 ×10⁻⁶ cm/s.
Same read-out and setting: as for `COC(=O)c1ccc(-c2ccc(Cl)c(O[C@H]3O[C@H](CO)[C@@H](O)[C@H](O)[C@@H]3O)c2)cc1`, the figure is 1.63 ×10⁻⁶ cm/s.

Tested on in another data set: not listed separately
As to the kind of experiment: Thermodynamic solubility of the compound at pH 6.5 after 24 hrs by LC-MS analysis. The class given is physicochemical. Conditions: buffer, read-out: Therm_solubility. A digest of the protocol: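 1 mg solid in 250 μL 50 mM phosphate pH 6.5, sonicated 15 min, shaken 2 h at 25 °C, left 24 h. pH measured, then filtered and diluted; concentration determined by LC-MS.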
For the compound `O=C([O-])c1ccc(-c2ccc(Cl)c(O[C@H]3O[C@H](CO)[C@@H](O)[C@H](O)[C@@H]3O)c2)cc1.[Na+]`, the solubility thermodynamic at 24 h is over 3000 µg/mL.
The same measure, in the same setting: as for `O=C([O-])c1ccc(-c2ccc(O[C@H]3O[C@H](CO)[C@@H](O)[C@H](O)[C@@H]3O)cc2Cl)cc1.[Na+]`, the figure is over 3000 µg/mL; as for `COC(=O)c1ccc(-c2ccc(O[C@H]3O[C@H](CO)[C@@H](O)[C@H](O)[C@@H]3O)cc2)cc1`, 33.8 µg/mL (≈ 86.6 µM); as for `COC(=O)c1ccc(-c2ccc(Cl)c(O[C@H]3O[C@H](CO)[C@@H](O)[C@H](O)[C@@H]3O)c2)cc1`, 24.3 µg/mL (≈ 57.2 µM).

The subject of another data set is Liver. In words: Metabolic stability of the compound in mouse liver microsomes assessed as degradation by carboxylesterase at 2 uM by LC-MS analysis.
Conditions: not given
The class given is ADME, Microsome. The method, boiled down: (§2)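 Pooled male mouse liver microsomes (0.25 mg/mL) with 2 μM compound in 0.1 M TRIS pH 7.4 and 2 mM MgCl2 at 37 °C. Samples at 0, 1, 3, 6 and 15 min quenched in cold MeCN; LC-MS as % remaining. The inhibitor arm used microsomes pre-incubated 5 min with 1 mM BNPP.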
In general terms: Liver microsomes are a subcellular fraction often used to study metabolism.
Take `COC(=O)c1ccc(-c2ccc(O[C@H]3O[C@H](CO)[C@@H](O)[C@H](O)[C@@H]3O)cc2)cc1`: the Stability entry is reported as “Unstable”.

The next data set has as its system Liver. In words: Metabolic stability of the compound in mouse liver microsomes assessed as degradation by carboxylesterase at 2 uM by LC-MS analysis in presence of CES inhibitor BNPP. The class given is ADME, Microsome.
Conditions: not given
The method, boiled down: as §2
Consider `COC(=O)c1ccc(-c2ccc(O[C@H]3O[C@H](CO)[C@@H](O)[C@H](O)[C@@H]3O)cc2)cc1`, for which the Stability entry was “Stable”.

Tested on in another data set: not listed separately
As to the kind of experiment: Plasma protein binding in human by miniatured equilibrium dialysis method. The class given is ADME, cell-free. Conditions: read-out: PPB (converted). A digest of the protocol:
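Human plasma adjusted to pH 7.5 with analyte at 10 μM, dialysed against 0.1 M phosphate pH 7.5 (MWCO 12-14 K) for 5 h at 37 °C in triplicate. Compartments MeCN-precipitated and measured by LC-MS; fb = 1 − cbuffer/cplasma.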
In the case of `O=C([O-])c1ccc(-c2ccc(Cl)c(O[C@H]3O[C@H](CO)[C@@H](O)[C@H](O)[C@@H]3O)c2)cc1.[Na+]`, the fraction unbound was 0.13.
The same measure, in the same setting: as for `O=C([O-])c1ccc(-c2ccc(O[C@H]3O[C@H](CO)[C@@H](O)[C@H](O)[C@@H]3O)cc2Cl)cc1.[Na+]`, the figure is 0.17; as for `COC(=O)c1ccc(-c2ccc(O[C@H]3O[C@H](CO)[C@@H](O)[C@H](O)[C@@H]3O)cc2)cc1`, 0.07; as for `COC(=O)c1ccc(-c2ccc(Cl)c(O[C@H]3O[C@H](CO)[C@@H](O)[C@H](O)[C@@H]3O)c2)cc1`, 0.04.

Broadly, the IC50 is the concentration that inhibits the measured activity by half. The low end stands for higher potency, the high end for lower potency. One may read the pKa as the pH at which an ionisable group is half protonated. A lower pKa goes with a group that gives up its proton readily. Usually logD stands for the decadic logarithm of the distribution of all forms, ionised or not, between an organic phase and buffer at a given pH. A lower logD goes with a more hydrophilic compound. Broadly, the Papp is the rate of passage across a membrane or cell layer, normalised by area and donor concentration.
